The source made the active and inactive calls.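 How the source made its calls, unless noted: active means NADPH fluorescence slope more negative than the mean of all samples by about 3 SD, 99.7% confidence; inactive means the rest.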
Experiments:
[1] = inhibitors of TNFa-induced NFkB p65 translocation, primary screen, imaging, HUVEC, MLSMR starter and 10KST1 sets (AID 438;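 active means inhibition above 20% together with a positive visual image hit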;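 further: compound added about 3h40 before a 20 min TNFalpha stimulation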;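 on inhibition: signal is the nuclear over cytoplasmic p65 intensity ratio per well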); settings: HUVEC TNFa-induced p65 nuclear translocation; cell count: measured here: nuclei count (cytotoxicity indicator), at 2.08 µM unless noted; inhibition: at 2 µM, stronger effect = higher value unless noted
[2] = reduction of polyQ htt aggregates in cells – imaging, exon1htt(103Q)mCFP cells, high-content imaging, primary screen (AID 483;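 active means visual image review flags a hit and inhibition of aggregation exceeds 20%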;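 further: compound exposure lasted 3 days before fixation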;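 on nuclei count: percent of the per-plate median nuclei count of sample wells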); settings: exon1htt(103Q)mCFP cell line, aggregate imaging, at 2 µM; inhibition of aggregation: stronger effect = higher value; nuclei count: measured here: cell count, toxicity
[3] = endothelial E-selectin expression blockers – imaging, HUVEC, immunofluorescence, MLSMR starter and 10KST1 sets, primary screen (AID 487;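 active means visually confirmed hit in the image check and inhibition above 20%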;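 on inhibition: signal is fraction of cell area covered by stained E-selectin grains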;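 on nuclei count: 100% = median nuclei count of all wells on the same plate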); settings: HUVEC TNFalpha-induced E-selectin immunofluorescence imaging, at 2 µM; inhibition: stronger effect = higher value; nuclei count: measured here: cell number, toxicity
[4] = target: Voltage-gated potassium channel subunit beta-2 (Rattus norvegicus) (UniProt P62483); assay: inhibitors of rat Kvbeta2 reductase activity – biochemical, NADPH fluorescence, primary screen (AID 622;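 active means fluorescence slope higher than the sample average by over 3 SD, cut at about -0.22 in these data, passing the limit was not always enough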;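 further: slope of raw intensity against log time taken from 70 to 1610 s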); settings: recombinant KvBeta, 4-cyanobenzaldehyde reduction, at 10 µM, stronger effect = higher value
Chain of Voltage-gated potassium channel subunit beta-2 (Rattus norvegicus) (P62483 whole entry, looked up): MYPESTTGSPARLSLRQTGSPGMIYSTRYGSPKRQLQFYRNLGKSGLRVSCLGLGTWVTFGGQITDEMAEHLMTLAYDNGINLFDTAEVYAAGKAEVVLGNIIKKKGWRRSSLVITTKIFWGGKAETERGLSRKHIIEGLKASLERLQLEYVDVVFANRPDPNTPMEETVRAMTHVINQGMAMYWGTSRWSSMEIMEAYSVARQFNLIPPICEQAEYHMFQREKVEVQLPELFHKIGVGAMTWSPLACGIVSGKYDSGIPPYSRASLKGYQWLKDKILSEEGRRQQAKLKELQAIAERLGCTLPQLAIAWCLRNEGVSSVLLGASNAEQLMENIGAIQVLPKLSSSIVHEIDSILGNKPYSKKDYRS

[5] = target: Voltage-gated potassium channel subunit beta-2 (Rattus norvegicus) (UniProt P62483); assay: enhancers of rat Kvbeta2 NADPH turnover – biochemical, NADPH fluorescence, primary screen (AID 623); settings: Recombinant KvBeta, NADPH fluorescence decrease slope, 10 min; at 10 µM; stronger effect = lower value;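 further: fluorescence intensity change per second fitted from 20 to 320 s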
[6] = target: Alpha-2C adrenergic receptor (Homo sapiens) (UniProt P18825); assay: compounds altering alpha2C-coupled GIRK flux – cell-based, HEK293 alpha2C/GIRK1/2, thallium flux, primary screen (AID 624;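 active means fluorescence slope after compound addition differing from the mean of all screened samples at 99.7% confidence, in either direction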); settings: thallium flux BTC fluorescence, at 10 µM, actives lie on both sides
Chain of Alpha-2C adrenergic receptor (Homo sapiens) (P18825 whole entry, looked up): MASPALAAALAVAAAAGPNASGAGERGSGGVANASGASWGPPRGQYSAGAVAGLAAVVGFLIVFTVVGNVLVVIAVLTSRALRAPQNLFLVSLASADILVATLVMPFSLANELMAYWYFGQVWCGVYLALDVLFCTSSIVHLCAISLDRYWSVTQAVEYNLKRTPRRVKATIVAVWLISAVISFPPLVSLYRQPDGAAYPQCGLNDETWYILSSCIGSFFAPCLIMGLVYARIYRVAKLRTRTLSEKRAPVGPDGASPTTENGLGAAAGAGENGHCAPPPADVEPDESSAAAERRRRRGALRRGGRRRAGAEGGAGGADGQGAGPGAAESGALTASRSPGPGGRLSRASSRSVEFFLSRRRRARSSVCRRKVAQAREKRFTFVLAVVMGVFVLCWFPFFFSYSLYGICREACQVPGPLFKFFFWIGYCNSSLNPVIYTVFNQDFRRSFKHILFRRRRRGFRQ

[7] = blockers of RIG-like receptor reporter activation – cell-based, Sendai virus stimulus, luciferase, 10K MLSCN set, TLR/RLR signaling modifier project, primary screen (AID 602276;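 active means inhibition at or above 50% at 10 µM; inactive means inhibition below 50%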;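 further: firefly luciferase from ISG56 promoter only with Renilla not read in this screen; 0% = Sendai virus plus DMSO and 100% = medium plus DMSO without virus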); settings: HEK293 RL24 IRF3 luciferase reporter, at 10 µM, stronger effect = higher value
[8] = TLR3 IRF3 reporter activation blockers – cell-based, poly I:C stimulus, luciferase, 10K MLSCN set, primary screen (AID 602277;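 active means inhibition of the reporter signal at or above 50%; inactive means inhibition below 50%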); settings: HEK293-TLR3 RL24 IRF3 luciferase reporter, at 10 µM, stronger effect = higher value
[9] = inhibitors of larval lipid processing in zebrafish, primary screen, whole organism, PED6 fluorescence, gall bladder and intestine (AID 686;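 active means a full or partial loss of lipid-probe fluorescence in the fish gall bladder, intestine or both, judged by eye; inactive means no fluorescence loss, or compound toxic to the fish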;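 further: larvae 5 to 7 days old with five fish per well; signal comes from phospholipase A2 cleavage of quenched PED6 carried via bile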); settings: Zebrafish larvae PED6 lipid processing, fluorescence scoring
Outline: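 Incubation: overnight exposure of larvae to compound plus PED6 / Test system: live zebrafish larvae aged 5-7 days, whole organism / Amount: 5 larvae per well / Read-out basis: visual per-well fluorescence inhibition score / Signal: visual fluorescence microscopy scoring of gall bladder, gut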

[10] = target: Muscarinic acetylcholine receptor M4 (Homo sapiens) (UniProt P08173); assay: M4-linked GIRK flux change, two-sided – cell-based, HEK293 M4/GIRK, thallium flux, BTC-AM, M4 allosteric agonist project, primary screen (AID 625;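 active means fluorescence slope after compound addition differing from the mean of all tested samples at 99.7% confidence, mostly higher but some lower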;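 further: thallium influx through GIRK channels coupled to M4 in HEK293 cells with BTC-AM dye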); settings: at 10 µM, actives lie on both sides
Chain of Muscarinic acetylcholine receptor M4 (Homo sapiens) (P08173 whole entry, looked up): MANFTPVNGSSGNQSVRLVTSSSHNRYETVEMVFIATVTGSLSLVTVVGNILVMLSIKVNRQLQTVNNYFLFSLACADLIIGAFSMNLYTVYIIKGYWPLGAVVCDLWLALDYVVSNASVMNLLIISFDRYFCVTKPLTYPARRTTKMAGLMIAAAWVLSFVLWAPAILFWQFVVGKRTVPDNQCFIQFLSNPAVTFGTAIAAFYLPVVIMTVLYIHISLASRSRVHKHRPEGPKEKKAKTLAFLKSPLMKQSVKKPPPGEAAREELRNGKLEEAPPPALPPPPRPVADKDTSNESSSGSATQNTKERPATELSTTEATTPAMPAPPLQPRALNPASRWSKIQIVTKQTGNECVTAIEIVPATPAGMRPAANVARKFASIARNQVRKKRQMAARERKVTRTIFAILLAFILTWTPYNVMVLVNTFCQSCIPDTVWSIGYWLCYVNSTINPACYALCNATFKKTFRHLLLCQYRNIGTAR
Outline: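 Material: HEK293 cells with M4 receptor and GIRK channels; Times: cells overnight at 37 °C, BTC-AM loading 1 h, reads 2 min total; Technique: kinetic BTC-AM fluorescence sampled at 1 Hz, 10 s pre-addition baseline; Read-out basis: slope over 15–24 s of trace normalized to starting intensity; Controls: carbachol positive, DMSO negative.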

Structure (SMILES) | cell count [1] | inhibition [1] | inhibition of aggregation [2] | nuclei count [2] | inhibition [3] | nuclei count [3] | fluorescence slope [4] | NADPH fluorescence slope [5] | slope [6] | inhibition [7] | inhibition [8] | outcome [9] | fluorescence slope [10]
CC(=NCCCO)c1c(O)n(Cc2ccccc2)c(=O)[nH]c1=O | 374 | -1.2% (inactive) | -15.8% (inactive) | 113% | -197% (inactive) | 130% | -0.384 (inactive) | -3.6e-05 (inactive) | 0.00369 (inactive) | 13% (inactive) | 11% (inactive) | – | –
CN1CCN(c2c[nH]c(=O)[nH]c2=O)CC1 | 446 | 0% (inactive) | -25.3% (inactive) | 90.3% | -143% (inactive) | 105% | -0.495 (inactive) | -3.4e-05 (inactive) | 0.00648 (inactive) | 2.56% (inactive) | 19.8% (inactive) | – | –
CC1=C(C(=O)N2CCC3(CC2)OCCO3)C2(CCC(C)CC2)OC1=O (centres undefined) | 651 | -25.5% (inactive) | 3.3% (inactive) | 104% | -0.9% (inactive) | 103% | -0.377 (inactive) | -4.4e-05 (inactive) | 0.00593 (inactive) | 7.64% (inactive) | 31.1% (inactive) | – | –
Cc1nn(-c2ccccc2)c2c1CC1(C(=O)N(C)C(=O)N(C)C1=O)C1CCCCN21 (centres undefined) | 438 | -14.2% (inactive) | 26.9% (inactive) | 65.3% | -8.8% (inactive) | 101% | -0.509 (inactive) | -2.5e-05 (inactive) | 0.00545 (inactive) | -9.7% (inactive) | 28.2% (inactive) | – | –
CCOc1cc2[nH]c(=S)n(CCCC(=O)N3CCC4(CC3)OCCO4)c(=O)c2cc1OCC | 429 | 9.4% (inactive) | -0.4% (inactive) | 95.6% | -41.4% (inactive) | 107% | -0.464 (inactive) | 7.5e-06 (inactive) | 0.00495 (inactive) | -5.57% (inactive) | 17.4% (inactive) | – | –
Cc1ccnc(-n2c(-c3ccco3)nc3ccccc3c2=O)c1 | 445 | 10.2% (inactive) | -19.2% (inactive) | 115% | -4.3% (inactive) | 106% | -0.508 (inactive) | -3.8e-05 (inactive) | 0.0068 (inactive) | 6.03% (inactive) | -0.166% (inactive) | – | –
C=CCn1c(O)c(C(C)=NCc2cccnc2)c(=O)[nH]c1=O | 364 | -1% (inactive) | 15.3% (inactive) | 96% | -99.8% (inactive) | 162% | -0.429 (inactive) | -4.2e-05 (inactive) | 0.00457 (inactive) | 9.61% (inactive) | 32.6% (inactive) | – | –
O=C1CC(c2ccccc2)CC(O)=C1C=NCCN1CCN(C(=O)Cc2ccccc2)CC1 (centres undefined) | 450 | 2.9% (inactive) | 8.6% (inactive) | 92.1% | -82.2% (inactive) | 115% | -0.529 (inactive) | 3.3e-05 (inactive) | 0.00558 (inactive) | 17.1% (inactive) | 25.9% (inactive) | – | –
CC(C)OCCCNC(=O)c1c(N)n(Cc2cccs2)c2nc3ccccc3nc12 | 434 | -9.3% (inactive) | 17.9% (inactive) | 90.9% | 4.6% (inactive) | 134% | -0.212 (inactive) | 1.8e-05 (inactive) | 0.00386 (inactive) | 14.8% (inactive) | 37.4% (inactive) | – | –
CCN1CCN(Cc2cc(Br)cc(OC)c2O)CC1 | 579 | 3.6% (inactive) | 20.4% (inactive) | 99.4% | -82.5% (inactive) | 123% | -0.441 (inactive) | -4e-05 (inactive) | 0.00663 (inactive) | -7.48% (inactive) | 5.42% (inactive) | – | –
C=CCN1C(=O)C2(C(C(=O)OCC)=C(N)Oc3c2c(=O)oc2ccccc32)c2ccccc21 (centres undefined) | 679 | -7.1% (inactive) | 10.1% (inactive) | 93.2% | -41% (inactive) | 91.1% | -0.467 (inactive) | -0.000107 (inactive) | 0.00519 (inactive) | 13.6% (inactive) | 21.3% (inactive) | inactive | –
Cn1c(C(=O)N2CCC3(CC2)OCCO3)cc2c(=O)n(C)c3ccccc3c21 | 551 | -0.2% (inactive) | 26.7% (inactive) | 104% | -17.8% (inactive) | 125% | -0.522 (inactive) | -5.9e-06 (inactive) | – | 13.8% (inactive) | 20.5% (inactive) | – | 0.00705 (inactive)
O=C(C1CCCN(c2nnc(-n3cccc3)s2)C1)N1CCC2(CC1)OCCO2 (centres undefined) | 597 | -2.2% (inactive) | 1.5% (inactive) | 115% | 8.1% (inactive) | 92.8% | -0.388 (inactive) | -4.5e-05 (inactive) | 0.00502 (inactive) | -2.39% (inactive) | -5.8% (inactive) | inactive | –
COc1cc(C2NCc3ccccc3-n3cccc32)ccc1O (centres undefined) | 660 | -19.1% (inactive) | 12.9% (inactive) | 123% | -128% (inactive) | 110% | -0.487 (inactive) | -3.3e-05 (inactive) | – | -1.03% (inactive) | -2.21% (inactive) | – | 0.00515 (inactive)
COc1cc(/C=N/n2cnnc2)ccc1OC(=O)N(C)C | 615 | -19.9% (inactive) | -14.7% (inactive) | 114% | -3.5% (inactive) | 98.1% | -0.436 (inactive) | 3.1e-05 (inactive) | – | 13% (inactive) | 20.9% (inactive) | – | 0.0081 (inactive)
Cn1c(O)c(C=NCc2ccco2)c(=O)n(C)c1=O | 327 | -3.8% (inactive) | -8.5% (inactive) | 109% | -150% (inactive) | 118% | -0.557 (inactive) | 3.2e-06 (inactive) | – | 22.6% (inactive) | 14.6% (inactive) | – | 0.00416 (inactive)
O=C(O)Cn1cc(C(=O)c2ccccc2)c2ccccc21 | 389 | -3.3% (inactive) | 16.7% (inactive) | 89.2% | -22.1% (inactive) | 104% | -0.352 (inactive) | 1.2e-06 (inactive) | 0.00605 (inactive) | 9.27% (inactive) | 23% (inactive) | inactive | –
Cn1c(=O)cc(SCC(=O)N2CCC3(CC2)OCCO3)c2ccc(Cl)cc21 | 442 | 0.9% (inactive) | 7.2% (inactive) | 84.4% | 22.8% (inactive) | 106% | -0.556 (inactive) | -3.6e-05 (inactive) | – | 32.3% (inactive) | 38.4% (inactive) | – | 0.00629 (inactive)
Oc1ccc(C2NCc3ccccc3-n3cccc32)cc1Cl (centres undefined) | 668 | -13.6% (inactive) | 35.1% (inactive) | 127% | -48.5% (inactive) | 110% | -0.46 (inactive) | -3.3e-05 (inactive) | – | 4.87% (inactive) | 23.9% (inactive) | – | 0.00669 (inactive)
O=C(Cc1ccccc1)OC(COCc1ccccc1)CN1CCOCC1 (centres undefined) | 314 | -7.8% (inactive) | -19.1% (inactive) | 77.8% | -56.9% (inactive) | 117% | -0.37 (inactive) | 2.9e-05 (inactive) | – | 2.92% (inactive) | 10.1% (inactive) | – | 0.00718 (inactive)
CCOc1ccc(Br)c(C2(O)CC(C)N(C)CC2C)c1 (centres undefined) | 607 | -10.1% (inactive) | -25.8% (inactive) | 122% | -36.6% (inactive) | 121% | -0.398 (inactive) | -8.9e-05 (inactive) | – | 12.4% (inactive) | 21.4% (inactive) | – | 0.00551 (inactive)
O=C(CN1C2CCC1CC(O)(c1cccnc1)C2)Nc1ccc2c(c1)OCO2 (centres undefined) | 414 | 7.5% (inactive) | -3.4% (inactive) | 104% | -176% (inactive) | 115% | -0.591 (inactive) | 5.6e-07 (inactive) | 0.00303 (inactive) | 15% (inactive) | 22.4% (inactive) | – | –
CNP1(NC)=NC(C(F)(F)F)=NC(C(F)(F)F)=N1 | 338 | -24% (inactive) | 6.8% (inactive) | 112% | -0.4% (inactive) | 89.8% | -0.447 (inactive) | -3.2e-05 (inactive) | 0.00454 (inactive) | -2.73% (inactive) | 97.8% (active) | inactive | –
CCCCCCC(N)CC(=O)O (centres undefined) | 689 | 2.4% (inactive) | -9.8% (inactive) | 116% | 42.8% (inactive) | 80.1% | -0.456 (inactive) | -3e-05 (inactive) | 0.00377 (inactive) | 9.07% (inactive) | 28% (inactive) | – | –
O=C(c1ccc(CS(=O)(=O)c2ccccc2)o1)N1CCC2(CC1)OCCO2 | 379 | 8% (inactive) | -2% (inactive) | 97% | -80.2% (inactive) | 107% | -0.523 (inactive) | -0.000178 (inactive) | – | -15.4% (inactive) | -9.63% (inactive) | – | 0.00484 (inactive)
